ChEMBL document CHEMBL4765405, “Design, synthesis and biological activities of novel pleuromutilin derivatives with a substituted triazole moiety as potent antibacterial agents” (Eur J Med Chem, 2020)
Values after ≈ are worked out from the molar mass of the structure shown. Active and inactive are the calls of the source. The rule behind the calls is not given here.

Tests used:
[1] = test system: Staphylococcus aureus; assay: Bactericidal activity against Staphylococcus aureus ATCC 29213 preincubated 16 to 20 hrs followed by subculturing and measured after over night; assay type: functional
Outline: (§1)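 MBC by CLSI broth microdilution on the same strain panel: S. aureus ATCC 43300, ATCC 29213, clinical isolates AD3 and 144, E. coli ATCC 25922; ATCC 43300 served as QC strain.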

[2] = test system: Staphylococcus aureus; assay: Antibacterial activity against methicillin-resistant Staphylococcus aureus ATCC 43300 infected in ICR/Swiss mouse systemic infection model assessed as survival rate at 30 mg/kg, ip after 7 days relative to control; assay type: functional; settings: ATCC 43300, ip, 168 h, time 7 day
Outline: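 MRSA systemic infection model in mice. Dose 30 mg/kg with tiamulin as comparator and an untreated infected control. Survival was recorded after 7 days of administration.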

[3] = test system: Staphylococcus aureus; assay: Antibacterial activity against Staphylococcus aureus 144 after 24 hrs by CLSI based broth micro dilution method; assay type: functional
Outline: (§2)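 Broth microdilution run per CLSI. MRSA ATCC 43300 served as the QC strain, with the CLSI QC range as reference. S. aureus AD3 and 144 are clinical isolates from Guangdong Province. Pleuromutilin and tiamulin were run as reference drugs.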

[4] = test system: Staphylococcus aureus; assay: Bactericidal activity against methicillin-resistant Staphylococcus aureus ATCC 43300 preincubated 16 to 20 hrs followed by subculturing and measured after over night; assay type: functional
Outline: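 MBC determined by the CLSI broth microdilution method against MRSA ATCC 43300, with ATCC 43300 also serving as the QC strain. Pleuromutilin and tiamulin were reference drugs.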

[5] = test system: Staphylococcus aureus; assay: Antibacterial activity against methicillin-resistant Staphylococcus aureus ATCC 43300 assessed as post antibacterial effect at 2 time of MIC concentration preincubated for 2 hrs followed by compound washout further incubated with fresh medium and measured for 6 hrs; assay type: functional
[6] = test system: Staphylococcus aureus; assay: Bactericidal activity against Staphylococcus aureus 144 preincubated 16 to 20 hrs followed by subculturing and measured after over night; assay type: functional; outline: as §1
[7] = test system: Staphylococcus aureus; assay: Antibacterial activity against methicillin-resistant Staphylococcus aureus ATCC 43300 after 24 hrs by CLSI based broth micro dilution method; assay type: functional; outline: as §2
[8] = test system: Staphylococcus aureus; assay: Antibacterial activity against methicillin-resistant Staphylococcus aureus ATCC 43300 assessed as post antibacterial effect at 4 time of MIC concentration preincubated for 2 hrs followed by compound washout further incubated with fresh medium and measured for 6 hrs; assay type: functional
[9] = test system: Staphylococcus aureus; assay: Antibacterial activity against Staphylococcus aureus ATCC 29213 after 24 hrs by CLSI based broth micro dilution method; assay type: functional; outline: as §2
[10] = test system: Staphylococcus aureus; assay: Antibacterial activity against methicillin-resistant Staphylococcus aureus ATCC 43300 infected in ICR/Swiss mouse model of neutropenic thigh infection assessed as reduction in bacterial load at 20 mg/kg, iv and measured after 24 hrs; assay type: functional
Outline: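 Mice made neutropenic by intraperitoneal cyclophosphamide; the negative control group received 0.9% saline intraperitoneally. Thigh muscle was inoculated with about 10^7 CFU/mL MRSA. Dose 20 mg/kg, with tiamulin as comparator and an untreated control. Read-out was thigh bacterial load (log10 CFU/g), n = 6/group.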

[11] = test system: Staphylococcus aureus; assay: Bactericidal activity against Staphylococcus aureus AD3 preincubated 16 to 20 hrs followed by subculturing and measured after over night; assay type: functional; outline: as §1
[12] = test system: Staphylococcus aureus; assay: Antibacterial activity against Staphylococcus aureus AD3 after 24 hrs by CLSI based broth micro dilution method; assay type: functional
Outline: (§3)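 CLSI broth microdilution MIC against S. aureus ATCC 43300 (MRSA), ATCC 29213, clinical isolates AD3 and 144 (Guangdong Province), and E. coli ATCC 25922; ATCC 43300 served as QC strain, with the CLSI quality control range as reference.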

[13] = test system: Staphylococcus aureus; assay: Bactericidal activity against methicillin-resistant Staphylococcus aureus ATCC 43300 assessed as reduction in bacterial growth at > 4 time of MIC concentration preincubated up to 24 hrs followed by subculturing and measured after 20 hrs by time-kill assay; assay type: functional; parameters: scale not given: the % may be the effect or the level left; settings: time hrs <=44
[14] = test system: Escherichia coli; assay: Antibacterial activity against Escherichia coli ATCC 25922 after 24 hrs by CLSI based broth micro dilution method; assay type: functional; outline: as §3
[15] = Ratio of MBC for bactericidal activity against methicillin-resistant Staphylococcus aureus ATCC 43300 to MIC for antibacterial activity against methicillin-resistant Staphylococcus aureus ATCC 4330; assay type: functional
[16] = test system: Staphylococcus aureus; assay: Bactericidal activity against methicillin-resistant Staphylococcus aureus ATCC 43300 assessed as reduction in bacterial growth at MIC concentration preincubated up to 24 hrs followed by subculturing and measured after 20 hrs by time-kill assay; assay type: functional, organism-based; settings: time hrs <=44
[17] = test system: Escherichia coli; assay: Bactericidal activity against Escherichia coli ATCC 25922 preincubated 16 to 20 hrs followed by subculturing and measured after over night; assay type: functional; outline: as §1
[18] = target: Cytochrome P450 3A4 (Homo sapiens, UniProt P08684); assay: Inhibition of CYP3A4 in human liver microsomes using testosterone as substrate preincubated for 5 mins followed by NADPH addition and measured after 5 mins by LC-MS/MS analysis; assay type: ADME
[19] = test system: RAW264.7; assay: Cytotoxicity against mouse RAW264.7 cells assessed as reduction in cell viability at 8 ug/ml after 16 hrs by MTT assay; assay type: cell-based; settings: raw264.7, 16 h, dose 8 µg/ml
Outline: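 RAW 264.7 macrophage viability read by MTT assay after exposure at 8 μg/mL.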

[20] = Inhibition of CYP450 (unknown origin); assay type: ADME, Homo sapiens

Sequence of Cytochrome P450 3A4 (P08684 whole entry): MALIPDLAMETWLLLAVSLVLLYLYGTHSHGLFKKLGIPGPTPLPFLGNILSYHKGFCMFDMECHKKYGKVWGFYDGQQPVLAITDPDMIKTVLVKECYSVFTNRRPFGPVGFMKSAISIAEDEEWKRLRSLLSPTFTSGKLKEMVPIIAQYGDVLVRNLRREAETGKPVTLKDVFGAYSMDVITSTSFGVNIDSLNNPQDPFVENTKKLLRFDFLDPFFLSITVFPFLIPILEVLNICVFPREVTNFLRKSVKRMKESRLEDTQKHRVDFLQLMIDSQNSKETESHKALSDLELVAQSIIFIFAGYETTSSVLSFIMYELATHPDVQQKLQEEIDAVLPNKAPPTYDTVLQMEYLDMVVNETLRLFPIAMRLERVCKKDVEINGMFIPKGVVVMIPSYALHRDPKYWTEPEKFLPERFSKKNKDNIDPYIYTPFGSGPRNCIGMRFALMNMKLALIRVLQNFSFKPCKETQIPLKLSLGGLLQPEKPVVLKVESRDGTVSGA

SMILES	MBC [1]	survival at 30 mg/kg [2]	MIC [3]	MBC [4]	PAE [5]	MBC [6]	MIC [7]	PAE [8]	MIC [9]	Activity [10]	MBC [11]	MIC [12]	Activity [13]	MIC [14]	Ratio [15]	Activity [16]	MBC [17]	IC50 [18]	Activity [19]	IC50 [20]
C=C[C@]1(C)C[C@@H](OC(=O)CSCCN(CC)CC)[C@]2(C)[C@H](C)CC[C@]3(CCC(=O)[C@H]32)[C@@H](C)[C@@H]1O [TIAMULIN]	1 µg/mL (≈ 2.03 µM)	20%	1 µg/mL (≈ 2.03 µM)	1 µg/mL (≈ 2.03 µM)	1.65 h	2 µg/mL (≈ 4.05 µM)	0.5 µg/mL (≈ 1.01 µM)	2.04 h	0.5 µg/mL (≈ 1.01 µM)	0.77 log10CFU/g	2 µg/mL (≈ 4.05 µM)	1 µg/mL (≈ 2.03 µM)								
C=C[C@]1(C)C[C@@H](OC(=O)CSc2ccccc2NC(=O)Cn2cc(CN(CC)CC)nn2)[C@]2(C)[C@H](C)CC[C@]3(CCC(=O)[C@H]32)[C@@H](C)[C@@H]1O	0.25 µg/mL (≈ 0.368 µM)		0.5 µg/mL (≈ 0.735 µM)	0.5 µg/mL (≈ 0.735 µM)	1.81 h	0.5 µg/mL (≈ 0.735 µM)	0.25 µg/mL (≈ 0.368 µM)	1.84 h	0.25 µg/mL (≈ 0.368 µM)		1 µg/mL (≈ 1.47 µM)	0.5 µg/mL (≈ 0.735 µM)	99.9%	> 32 µg/mL	1	Active	> 32 µg/mL			
C=C[C@]1(C)C[C@@H](OC(=O)CSc2ccccc2NC(=O)Cn2cc(CN(C)C)nn2)[C@]2(C)[C@H](C)CC[C@]3(CCC(=O)[C@H]32)[C@@H](C)[C@@H]1O	0.25 µg/mL (≈ 0.384 µM)	50%	0.5 µg/mL (≈ 0.767 µM)	0.5 µg/mL (≈ 0.767 µM)	2.03 h	0.5 µg/mL (≈ 0.767 µM)	0.25 µg/mL (≈ 0.384 µM)	2.74 h	0.25 µg/mL (≈ 0.384 µM)	1.71 log10CFU/g	0.5 µg/mL (≈ 0.767 µM)	0.25 µg/mL (≈ 0.384 µM)	99.9%	> 32 µg/mL	1	Active	> 32 µg/mL	6.15 µM	Non-Toxic	
CC[C@]1(C)C[C@@H](OC(=O)CSc2nnc(N)[nH]2)[C@]2(C)[C@H](C)CC[C@]3(CCC(=O)[C@H]32)[C@@H](C)[C@@H]1O [AZAMULIN]																				0.12 µM
